Measurements published in PMC9464755 (Advances in Therapy, 2022).
≈ marks a conversion by molar mass, not a printed value. Like-named read-outs stand apart in the source and are kept apart here. One block for each molecule: values may come before it.

How the values were obtained:
[1] = cited from earlier work
[2] = cited from earlier work; remark: listed apart in the source
[3] = Steady-state pharmacokinetics of lazertinib with; format: in vivo, human; details: for CD15, arithmetic mean: 240 mg once daily; for DNAUCss, arithmetic mean / DNCmax,ss, arithmetic mean / DNCD15, arithmetic mean: 40–320 mg once daily; for DNAUCss, arithmetic mean / DNCmax,ss, arithmetic mean: steady state
Summary of the method: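 NSCLC patients dosed once daily, fasting, in 21-day cycles. AUCss and Cmax,ss came from non-compartmental analysis using actual sampling times over the dosing interval after the 22nd dose (cycle 2 day 1). CD15 is the trough before the 15th dose. Groups were compared using dose-normalized values within the dose-proportional range, plus raw values at 240 mg. Analysis was ANOVA on log-transformed values with group as fixed effect; geometric mean ratios with 90% CI.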

[4] = once-daily administration; cited from earlier work
[5] = cited from earlier work; remark: listed apart in the source
[6] = tested on: cytochrome P450 (CYP) 3A4; details: in vitro study; cited from earlier work
[7] = healthy subjects; cited from earlier work
[8] = co-administered with omeprazole or ranitidine
[9] = co-administered with ranitidine (an H2RA)

Compound: O=C(c1ccc(F)c(F)c1Nc1ccc(I)cc1F)N1CC(O)([C@@H]2CCCCN2)C1 [cobimetinib]
Effect of rabeprazole on exposure ([1]; fed and fasted conditions): did not result in a statistically significant effect
Fold less solubility ([2]; pH 6.4 compared to pH 1.9): 100 fold

Compound: C[C@@H](Oc1cc(-c2cnn(C3CCNCC3)c2)cnc1N)c1c(Cl)ccc(F)c1Cl [crizotinib]
Effect of esomeprazole on pharmacokinetics [1]: no clinically significant effect
Solubility ([2]; pH 1.6): > 10000 µg/mL
Solubility ([2]; pH 7.7): 100 µg/mL (≈ 0.222 mM)

Compound: C#Cc1cccc(Nc2ncnc3cc(OCCOC)c(OCCOC)cc23)c1 [erlotinib]
AUC decreased by [1, 8]: 30–45%
Cmax decreased by [1, 8]: 50–60%

Compound: COc1cc2ncnc(Nc3ccc(F)c(Cl)c3)c2cc1OCCCN1CCOCC1 [gefitinib]
AUC decreased to [1, 9]: 45%
Cmax decreased to [1, 9]: 70%

Reduction of exposure by ARAs at the steady state ([3]; ARA group versus non-ARA group): approximately 10%
Effect of co-administered ARAs on the steady state pharmacokinetics ([3]; ARA group versus non-ARA group, all p values > 0.05): did not significantly affect
CD15, arithmetic mean ([3]; ARA group, trough day 15 of cycle 1, n=10): 159.01 (62.4%) ng/mL
DNAUCss, arithmetic mean ([3]; ARA group, n=19): 25.51 (59.9%) h·ng/mL/mg
DNCmax,ss, arithmetic mean ([3]; ARA group, n=19): 1.97 (50.1%) ng/mL/mg
DNCD15, arithmetic mean ([3]; ARA group, trough day 15 of cycle 1, n=23): 0.66 (62.1%) ng/mL/mg
CD15, arithmetic mean ([3]; Non-ARA group, trough day 15 of cycle 1, n=115): 175.70 (59.4%) ng/mL
DNAUCss, arithmetic mean ([3]; Non-ARA group, n=105): 27.61 (42.9%) h·ng/mL/mg
DNCmax,ss, arithmetic mean ([3]; Non-ARA group, n=105): 2.14 (44.3%) ng/mL/mg
DNCD15, arithmetic mean ([3]; Non-ARA group, trough day 15 of cycle 1, n=203): 0.72 (63.4%) ng/mL/mg
Compound: C=CC(=O)Nc1cc(Nc2nccc(-n3cc(CN(C)C)c(-c4ccccc4)n3)n2)c(OC)cc1N1CCOCC1 [lazertinib, Lazertinib]
Time to reach steady state [4]: ≤ 15 days
Solubility in aqueous media ([5]; between pH 5.0 and 6.0): solubility decreasing
Solubility in aqueous media ([5]; pH 1.2–4.0): soluble
Solubility in aqueous media ([5]; pH 7.0–8.0): practically insoluble
Metabolizing enzyme [6]: predominantly metabolized by cytochrome P450 (CYP) 3A4
Effect of a high-fat meal on the pharmacokinetics [7]: did not significantly affect

Compound: COC(=O)c1ccc2c(c1)NC(=O)/C2=C(\Nc1ccc(N(C)C(=O)CN2CCN(C)CC2)cc1)c1ccccc1 [nintedanib]
Effect of PPI or H2RA on exposure [1]: neither PPI nor H2RA affected
pH-dependent solubility profile [2]: increased solubility at acidic pH < 3

Compound: Cc1ccc(C(=O)Nc2ccc(CN3CCN(C)CC3)c(C(F)(F)F)c2)cc1C#Cc1cnc2cccnn12 [ponatinib]
Effect of lansoprazole on exposure [1]: did not have a clinically significant effect
